The values below come from ChEMBL document CHEMBL1125559, “Analogues of platelet activating factor. 7. Bis-aryl amide and bis-aryl urea receptor antagonists of PAF” (J Med Chem, 1992).

For data set [1], the system named is Mus musculus. The data set is described as follows: Compound was evaluated for PAF-induced lethality in mouse (intraperitoneally at a dose of 1.0 mg/kg in saline 0.5 hr before lethal intravenous PAF challenge 75-150 mg/kg). Details: dose 1 mg/kg, route intraperitoneal. The settings on record: in vivo. It is filed as ADME, organism-based. Summed up:
(§1)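 Female Swiss-Webster mice (20-25 g) received test compound ip in saline (10 mL/Kg); controls got saline alone. The PAF dose was chosen daily from small pilot groups. Survival was scored at 1.5 h and recorded as dead/total.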

Data set [2] has as its system Mus musculus. The data set is described as follows: Compound was evaluated for PAF-induced lethality in mouse (intraperitoneally at a dose of 1.0 mg/kg in saline 0.5 hr before lethal intravenous PAF challenge 75-150 mg/kg); 8/12. It is filed as ADME, organism-based. On the set-up: dose 1 mg/kg, route intravenous. To be noted: in vivo. The method in brief:
as §1

Data set [3] is filed under the species Oryctolagus cuniculus. The data set is described as follows: Concentration required to inhibit PAF (5*10e-8 M) induced platelet aggregation in rabbit platelet rich plasma(PRP) by 50%. It is filed as functional, organism-based. Summed up:
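Rabbit PRP came from blood spun at 800 rpm for 15 min at room temperature, with platelet counts of 350 000–550 000/µL. PRP was equilibrated 1–2 min at 37 °C in an aggregometer. It was preincubated 5 min with test compound (final 10^-8 to 10^-5 M; methanol stock diluted in saline) or saline, then challenged with L-C16-PAF. IC50 was taken from concentration–response curves of aggregation magnitude and averaged over separate determinations.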

The test system of data set [4] is Mus musculus. The data set is described as follows: Compound was evaluated for PAF-induced lethality in mouse (intraperitoneally at a dose of 1.0 mg/kg in saline 0.5 hr before lethal intravenous PAF challenge 75-150 mg/kg); 16/27. It is filed as ADME, organism-based. To be noted: in vivo. Details: dose 1 mg/kg. The method in brief: as §1

`CCCCCCCCCCCCCCOc1ccc(CC(=O)Nc2ccc(C[n+]3csc(C)c3)cc2)cc1.[Br-]`: in data set [1], the Lethality stood at 80%. In data set [2], the Dead/total was 8. This compound gave an IC50 in data set [3] of 600 nM.
On to `CCCCCCCCCCCCCCOc1ccc(OC)cc1CN(C(C)=O)c1cccc(C[n+]2csc(C)c2)c1.[Br-]`, for which the Lethality in data set [1] came to 59%. In addition, in data set [4], the Dead/total came to 16. Moreover, the IC50 in data set [3] turned out to be 320 nM.

The IC50 is the midpoint of a concentration-inhibition curve. Low readings indicate inhibition by little substance, high ones a need for much substance.
